Measurements from ChEMBL document CHEMBL1124660, “Synthesis and in vitro aldose reductase inhibitory activity of compounds containing an N-acylglycine moiety” (J Med Chem, 1989).
One block for each compound: values may come before it.

Key:
[1] = molecular target: T1, Aldo-keto reductase family 1 member B1 (Rattus norvegicus, UniProt P07943); assay: Inhibition of aldose reductase from rat lens. Value ranges from 5 - 97
Method in brief: (§1)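 Rat lens aldose reductase was the 40% ammonium sulfate supernatant. Assay at 30 °C in 0.1 M phosphate, pH 6.2, with 0.104 mM NADPH and 10 mM DL-glyceraldehyde, following NADPH decrease at 340 nm over 3.0 min. At least four inhibitor concentrations, three or more determinations each.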

[2] = molecular target: Aldo-keto reductase family 1 member B1 (Rattus norvegicus) (UniProt P07943); assay: Compound was evaluated at 100 uM for the ability to inhibit partially purified aldose reductase obtained from rat lens
Method in brief: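 Enzyme: 40%-saturation ammonium sulfate supernatant from homogenized rat lenses, diluted so the control rate was about 0.0100 absorbance/min. Reaction at 30 °C in 0.1 M phosphate, pH 6.2, with 0.104 mM NADPH and 10 mM DL-glyceraldehyde, started by substrate. NADPH loss was read at 340 nm for 3.0 min after a 1.0 min lag. Percent inhibition at 100 µM was taken against the substrate-only control.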

[3] = molecular target: T1, Aldo-keto reductase family 1 member B1; assay: Inhibition of aldose reductase from rat lens. Value ranges from 0.1 - 7; method in brief: as §1
[4] = molecular target: T1, Aldo-keto reductase family 1 member B1; assay: Inhibition of aldose reductase from rat lens. Value ranges from 9 - 69; method in brief: as §1
[5] = molecular target: T1, Aldo-keto reductase family 1 member B1; assay: Inhibition of aldose reductase from rat lens. Value ranges from 10 - 42; method in brief: as §1
[6] = molecular target: T1, Aldo-keto reductase family 1 member B1; assay: Inhibition of aldose reductase from rat lens. Value ranges from 280 - 490; method in brief: as §1
[7] = molecular target: T1, Aldo-keto reductase family 1 member B1; assay: Inhibition of aldose reductase from rat lens. Value ranges from 16 - 360; method in brief: as §1
[8] = molecular target: T1, Aldo-keto reductase family 1 member B1; assay: Inhibition of aldose reductase from rat lens. Value ranges from 0.5 - 16; method in brief: as §1
[9] = molecular target: T1, Aldo-keto reductase family 1 member B1; assay: Inhibition of aldose reductase from rat lens. Value ranges from 35-160; method in brief: as §1
[10] = molecular target: T1, Aldo-keto reductase family 1 member B1; assay: Inhibition of aldose reductase from rat lens. Value ranges from 17 - 720; method in brief: as §1
[11] = molecular target: T1, Aldo-keto reductase family 1 member B1; assay: Inhibition of aldose reductase from rat lens. Value ranges from 40 - 680; method in brief: as §1
[12] = molecular target: T1, Aldo-keto reductase family 1 member B1; assay: Inhibition of aldose reductase from rat lens. Value ranges from 25-64; method in brief: as §1
[13] = molecular target: T1, Aldo-keto reductase family 1 member B1; assay: Inhibition of aldose reductase from rat lens. Value ranges from 1.5 - 16; method in brief: as §1
[14] = molecular target: T1, Aldo-keto reductase family 1 member B1; assay: Inhibition of aldose reductase from rat lens. Value ranges from 3 - 300; method in brief: as §1
[15] = molecular target: T1, Aldo-keto reductase family 1 member B1; assay: Inhibition of aldose reductase from rat lens. Value ranges from 0.02 -0.64; method in brief: as §1
[16] = molecular target: T1, Aldo-keto reductase family 1 member B1; assay: Inhibition of aldose reductase from rat lens. Value ranges from 300 - 2000; method in brief: as §1
[17] = molecular target: T1, Aldo-keto reductase family 1 member B1; assay: Inhibition of aldose reductase from rat lens. Value ranges from 7 - 33; method in brief: as §1
[18] = molecular target: T1, Aldo-keto reductase family 1 member B1; assay: Inhibition of aldose reductase from rat lens. Value ranges from 1.0 - 34; method in brief: as §1
[19] = molecular target: T1, Aldo-keto reductase family 1 member B1; assay: Inhibition of aldose reductase from rat lens. Value ranges from 20 - 160; method in brief: as §1
[20] = molecular target: T1, Aldo-keto reductase family 1 member B1; assay: Inhibition of aldose reductase from rat lens. Value ranges from 32 - 110; method in brief: as §1
[21] = molecular target: T1, Aldo-keto reductase family 1 member B1; assay: Inhibition of aldose reductase from rat lens. Value ranges from 6 - 14; method in brief: as §1
[22] = molecular target: T1, Aldo-keto reductase family 1 member B1; assay: Inhibition of aldose reductase from rat lens. Value ranges from 0.3 - 2.3; method in brief: as §1
[23] = molecular target: T1, Aldo-keto reductase family 1 member B1; assay: Inhibition of aldose reductase from rat lens. Value ranges from 7 - 130; method in brief: as §1
[24] = molecular target: T1, Aldo-keto reductase family 1 member B1; assay: Inhibition of aldose reductase from rat lens. Value ranges from 110 - 430; method in brief: as §1
[25] = molecular target: T1, Aldo-keto reductase family 1 member B1; assay: Inhibition of aldose reductase from rat lens. Value ranges from 50 - 650; method in brief: as §1
[26] = molecular target: T1, Aldo-keto reductase family 1 member B1; assay: Inhibition of aldose reductase from rat lens. Value ranges from 300 - 1100; method in brief: as §1
[27] = molecular target: T1, Aldo-keto reductase family 1 member B1; assay: Inhibition of aldose reductase from rat lens. Value ranges from 140 - 580; method in brief: as §1
[28] = molecular target: T1, Aldo-keto reductase family 1 member B1; assay: Inhibition of aldose reductase from rat lens. Value ranges from 0.6 - 47; method in brief: as §1
[29] = molecular target: T1, Aldo-keto reductase family 1 member B1; assay: Inhibition of aldose reductase from rat lens. Value ranges from 0.15 - 3.3; method in brief: as §1
[30] = molecular target: T1, Aldo-keto reductase family 1 member B1; assay: Inhibition of aldose reductase from rat lens. Value ranges from 10 - 520; method in brief: as §1
[31] = molecular target: T1, Aldo-keto reductase family 1 member B1; assay: Inhibition of aldose reductase from rat lens. Value ranges from 10 - 130; method in brief: as §1
[32] = molecular target: T1, Aldo-keto reductase family 1 member B1; assay: Inhibition of aldose reductase from rat lens. Value ranges from 8.5 - 410; method in brief: as §1
[33] = molecular target: T1, Aldo-keto reductase family 1 member B1; assay: Inhibition of aldose reductase from rat lens. Value ranges from 10 - 1300; method in brief: as §1
[34] = molecular target: T1, Aldo-keto reductase family 1 member B1; assay: Inhibition of aldose reductase from rat lens. Value ranges from 4.9 - 23; method in brief: as §1

IC50 [1]: 21 µM
Compound: CC(=O)N(CC(=O)O)c1ccccc1

inhibition [2]: 14%
Compound: CC(=O)N(CC(=O)O)c1ccccc1C

inhibition [2]: 14%
Compound: CC(NC(=O)c1ccccc1)C(=O)O (stereo not drawn)

IC50 [3]: 0.96 µM
Compound: COc1ccc(N(CC(=O)O)C(=O)c2ccccc2)cc1

IC50 [4]: 25 µM
Compound: CC(=O)N(CC(=O)O)c1ccc(Cl)cc1

IC50 [5]: 27 µM
Compound: CC(=O)N(CC(=O)O)c1cccc([N+](=O)[O-])c1

IC50 [6]: 330 µM
Compound: O=C(O)CNC(=O)c1ccccc1 [HIPPURIC ACID]

inhibition [2]: 38%
Compound: COc1ccc(C(=O)NC(C)C(=O)O)cc1 (stereo not drawn)

inhibition [2]: 10%
Compound: CC(=O)N(CC(=O)O)c1cccc(C)c1

inhibition [2]: 16%
Compound: Nc1ccccc1C(=O)NCC(=O)O

IC50 [7]: 128 µM
Compound: CC(=O)N(c1ccc(C)cc1)C(C)C(=O)O (stereo not drawn)

IC50 [8]: 3 µM
Compound: Cc1ccc(N(CC(=O)O)C(=O)c2ccccc2)cc1

IC50 [9]: 71 µM
Compound: COc1ccc(C(=O)NCC(=O)O)cc1

IC50 [10]: 110 µM
Compound: CC(=O)N(c1ccc(Cl)cc1)C(C)C(=O)O (stereo not drawn)

inhibition [2]: 32%
Compound: O=C(O)CNC(=O)c1cccc([N+](=O)[O-])c1

IC50 [11]: 220 µM
Compound: O=C(O)CN(C(=O)c1ccccc1)c1ccc2ccccc2c1

inhibition [2]: 36%
Compound: Nc1cccc(C(=O)NCC(=O)O)c1

IC50 [12]: 40 µM
Compound: O=C(O)CNC(=O)c1ccc2ccccc2c1

IC50 [13]: 5 µM
Compound: O=C(O)CN(C(=O)c1ccccc1)c1ccc(Cl)cc1

inhibition [2]: 19%
Compound: Cc1ccc(C(=O)NC(C)C(=O)O)cc1 (stereo not drawn)

IC50 [14]: 31 µM
Compound: O=C(O)CNC(=O)c1ccccc1Cl

IC50 [15]: 0.13 µM
Compound: O=C(O)CN(C(=O)c1cccc([N+](=O)[O-])c1)c1ccc([N+](=O)[O-])cc1

IC50 [16]: 950 µM
Compound: COc1ccc(N(C(C)=O)C(C)C(=O)O)cc1 (stereo not drawn)

IC50 [17]: 15 µM
Compound: CC(=O)N(CC(=O)O)c1ccc(C)cc1

IC50 [18]: 5.8 µM
Compound: O=C(O)CN(C(=O)c1cccc2ccccc12)c1ccccc1

IC50 [19]: 55 µM
Compound: CC(=O)N(CC(=O)O)c1ccc(N)cc1

IC50 [20]: 58 µM
Compound: O=C(O)CNC(=O)c1ccccc1[N+](=O)[O-]

IC50 [21]: 9.5 µM
Compound: O=C(O)CN(C(=O)c1ccccc1)c1ccccc1

IC50 [22]: 0.86 µM
Compound: O=C(O)CN(C(=O)c1ccccc1)c1cccc([N+](=O)[O-])c1

IC50 [23]: 80 µM
Compound: COc1ccc(N(CC(=O)O)C(C)=O)cc1

IC50 [24]: 220 µM
Compound: Cc1ccc(C(=O)NCC(=O)O)cc1

IC50 [25]: 230 µM
Compound: O=C(O)CN(C(=O)c1ccccc1)c1cccc2ccccc12

IC50 [26]: 550 µM
Compound: O=C(O)CNC(=O)c1ccc(Cl)cc1 [4-CHLOROHIPPURIC ACID]

inhibition [2]: 22%
Compound: Nc1ccc(C(=O)NCC(=O)O)cc1

IC50 [27]: 280 µM
Compound: O=C(O)CNC(=O)c1ccc([N+](=O)[O-])cc1

IC50 [28]: 5.8 µM
Compound: CC(=O)N(CC(=O)O)c1ccc([N+](=O)[O-])cc1

IC50 [29]: 0.67 µM
Compound: O=C(O)CN1C(=O)c2cccc3cccc1c23

IC50 [30]: 79 µM
Compound: O=C(O)CN1C(=O)c2ccccc2CCc2ccccc21

IC50 [31]: 34 µM
Compound: CC(=O)N(CC(=O)O)c1ccc(O)cc1

IC50 [32]: 65 µM
Compound: O=C(O)Cn1c(=O)c2ccccc2c(=O)c2ccccc21

IC50 [33]: 200 µM
Compound: CC(=O)N(c1ccccc1)C(C)C(=O)O (stereo not drawn)

inhibition [2]: 20%
Compound: CC(=O)N(CC(=O)O)c1cccc2ccccc12

IC50 [34]: 10.7 µM
Compound: O=C(O)Cn1c(=O)c2ccccc2c2ccccc21
